Results gathered from unrelated publications.
Lines come from different studies, so protocols differ.
Target: Protein kinase C theta type (PRKCQ, Homo sapiens, UniProt Q04759)

COc1ncccc1-c1cnn2ccc(N3CCN(C(=O)OC(C)C)CC3)nc12 — remaining binding (binding; competition with immobilised ligand; 1 µM): 100%
Nc1ncc(-c2nc(N3CCOCC3)nc(N3CCOCC3)n2)c(C(F)F)n1 — remaining binding (cell-free assay; competition with immobilised ligand; 10 µM): 37%
C#Cc1n[nH]c2c(-c3cn(C(C)c4ccccn4)c(=O)[nH]c3=O)cc(F)cc12 (stereo not shown) — inhibition (enzyme activity; inhibitor; 1 µM): 1.2%
CC(C)(C)c1cc(C=C(C#N)C#N)cc(Br)c1O — remaining activity (enzyme activity; inhibitor; 0.5 µM): 98%
Cn1cncc1[C@@](O)(COc1ccc(C#N)cc1-c1ccc(OC(F)(F)F)cc1)c1ccc(C#N)cc1 — remaining binding (cell-free assay; competition with immobilised ligand; 1 µM): 100%
Cc1nn(C)cc1-c1nc2c(N3CCN(Cc4ccc(Cl)cc4)CC3)c(Cl)cnc2[nH]1 — remaining binding (binding; competition with immobilised ligand; 1 µM): 100%
Cn1cc(-c2cccc(N3CCc4c(sc5c4CC(C)(C)C5)C3=O)c2CO)cc(Nc2ccncn2)c1=O — inhibition (enzyme activity; inhibitor; 1 µM): -5%
O=c1[nH]c2ccccc2n1C1CCN(Cc2ccc(-c3[nH]c4cc5ncnc5cc4nc3-c3ccccc3)cc2)CC1 — remaining signal (cell-free assay; 0.5 µM): 96.4%
N#CC1(c2ccccn2)CCN(Cc2cc(C(=O)O)c(=O)n3ccccc23)CC1 — remaining binding (cell-free assay; competition with immobilised ligand; 1 µM): 96%
Cn1cc(-c2cc(F)cc(N3CCn4c(cc5c4CCCC5)C3=O)c2CO)cc(Nc2ccc(N3CCN(C4COC4)CC3)cn2)c1=O — inhibition (enzyme activity; inhibitor; 0.1 µM): 0%
